Test results from publication PMC4477354 (Diabetes, 2015).
Where two headings read alike, the source gives them in different places.

Experiments:
[1] = type: in vivo, rat; conditions: rats, 0.5 units/kg s.c.; for CSF insulin at 6, 12 and 24 h / plasma glucose at 6 h and 12 h: Ps < 0.05; for time by which plasma insulin had returned to baseline: sampled 0, 6, 12, 24, 48, 72 h
Summary of the method: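 Overnight-fasted rats, n = 7–8/group, received GLAR or DET 0.5 units/kg s.c. CSF (~150 µL) taken from the cisterna magna under isoflurane at 0, 6, 12, 24, 48 or 72 h, then blood collected after decapitation. Insulin by ELISA with standards from each injected insulin (450 minus 630 nm). Plasma glucose by glucometer in duplicate. Factorial ANOVA.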

[2] = Food intake, body weight and body composition; type: in vivo, mouse; conditions: mice, P < 0.05; for body fat compared with the saline-control group: NMR
Summary of the method: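 Mice were first matched by fat mass using NMR while conscious. They then received (n = 12/group) daily s.c. saline, DET or GLAR at 1 unit/kg for 6 weeks. Body weight and food intake recorded weekly; NMR body composition repeated at the end. Repeated-measures ANOVA with Tukey post hoc.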

[3] = type: in vivo, mouse; conditions: mice, 1 unit/kg s.c. daily for 6 weeks, n = 7-9/group, P < 0.05
Summary of the method: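 Mice, n = 7–9/group, were injected s.c. daily for 6 weeks with saline, GLAR or DET (1 unit/kg). CSF from the cisterna magna (isoflurane, 4-h fast) and EDTA plasma were taken 24 h after the last dose. Insulin measured by ELISA on 10 µL CSF or 5 µL plasma, against standards from the injected insulins.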

[4] = type: in vivo, mouse; conditions: mice, 1 unit/kg s.c.; for CSF insulin at 6 and 12 h: Ps < 0.05; for time by which plasma insulin had returned to baseline: sampled 0, 6, 12, 24, 48 h
Summary of the method: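 Mice fasted 4 h, n = 7–8/group, given 1 unit/kg s.c. GLAR or DET. CSF (~15 µL, glass capillary) drawn from the cisterna magna under isoflurane at baseline and 6, 12, 24, 48 h, then trunk blood taken into chilled EDTA. Insulin measured by ELISA against standards made from each injected insulin. Blood-contaminated CSF discarded; factorial ANOVA.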

insulin receptor = conditions: mice, cited from earlier work
[5] = type: in vivo, rat; conditions: rats, 0.5 units/kg i.p.
Summary of the method: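 Rats, n = 6–8/time point, overnight-fasted, were given 0.5 units/kg i.p. NPH insulin or DET. Cisternal CSF taken under isoflurane at 5, 10, 20, 40, 80, 160 or 320 min, followed by EDTA blood. Insulin by ELISA with standards from each injected insulin. Plasma glucose by glucometer in duplicate. Factorial ANOVA.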

[6] = extended by albumin binding of the attached fatty acid; cited from earlier work
[7] = men, plasma glucose comparably clamped; cited from earlier work
[8] = clinical trials, basal insulin replacement; cited from earlier work
[9] = type: in vivo, rat; conditions: rats
Summary of the method: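 Overnight-fasted rats, n = 8–10/dose, got NPH insulin or DET i.p. at 0, 0.1, 0.3, 1, 3 or 10 units/kg. They were anesthetized with isoflurane at 25 min and cisternal CSF drawn at 30 min, then blood collected. Insulin by ELISA (2 h at 4°C; conjugate 30 min; substrate 40 min). Glucose by glucometer in duplicate. Factorial ANOVA.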

[10] = Food intake and body weight after third-ventricular; type: in vivo, rat; conditions: rats, 8 mU I3VT
Summary of the method: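 Rats carried a third-ventricle cannula (2.2 mm posterior to bregma, midline), checked by drinking >5 mL within 30 min after 10 ng angiotensin II. Rats (n = 16) were handled for 4 days with food removed for the last 4 h of light. In randomized crossover 1 week apart, they received 8 mU DET or NPH insulin, or 2 µL saline, 1 h before dark. Food returned at dark; intake and weight taken at 24 and 48 h. Repeated-measures ANOVA, Tukey.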

[11] = overweight humans, intravenous; cited from earlier work
[12] = 1 unit/kg s.c. daily for 6 weeks

insulin glargine
CSF insulin at 48 h [1]: returned to baseline | plasma glucose at 24 h [1]: remained lower | plasma insulin at 12 h, DET compared with GLAR ([1]; P < 0.05): higher plasma insulin | CSF insulin at 6, 12 and 24 h [1]: comparably increased | plasma glucose at 6 h and 12 h [1]: reduced | time by which plasma insulin had returned to baseline [1]: ≤ 48 h | body fat compared with the saline-control group [2, 12]: higher | body weight relative to saline-treated animals by week 6 ([2]; 1 unit/kg s.c. daily): increased relative to that of saline-treated animals | plasma insulin relative to controls 24 h after the final injection [3]: continued to have elevated plasma insulin | CSF insulin after 24 and 48 h [4]: lower at 24 h and had returned to baseline by 48 h | plasma insulin at 12 h, DET compared with GLAR ([4]; P < 0.05): higher plasma concentrations | CSF insulin at 6 and 12 h [4]: comparably increased | time by which plasma insulin had returned to baseline [4]: ≤ 48 h

Insulin detemir
CSF insulin at 48 h [1]: continued to have elevated CSF insulin | CSF insulin at 6, 12 and 24 h [1]: comparably increased | plasma glucose at 6 h and 12 h [1]: reduced | plasma insulin at 6 h, DET compared with GLAR ([1]; n = 7-8/group, P < 0.05): elevated more | time by which plasma insulin had returned to baseline [1]: ≤ 24 h | uptake into the brain (insulin receptor; insulin in brain tissue extracts): preferential uptake of DET into the brain | phosphorylation of the insulin receptor in hypothalamus (insulin receptor): selectively increased phosphorylation of the insulin receptor | plasma glucose levels over time ([5]; 5-320 min, P < 0.05): relatively constant level for the duration of the experiment | plasma glucose at 80, 160 and 320 min, DET relative to NPH ([5]; Ps < 0.05): sustained hypoglycemia | insulin in plasma (160 and 320 min) and CSF (320 min), DET relative to NPH ([5]; planned comparison, P < 0.05): more prolonged elevation of insulin | time at which CSF insulin reached baseline ([5]; sampled up to 320 min): > 320 min | time at which plasma insulin was no longer elevated relative to baseline ([5]; sampled up to 320 min): > 320 min | body fat compared with the saline-control group [2, 12]: significantly lower | cumulative food intake compared with GLAR or saline groups [2, 12]: significantly lower | CSF insulin relative to controls 24 h after the final injection [3]: had increased insulin | plasma half-life [6]: 5 to 7 h | electroencephalogram activity in the frontal cortex compared with regular insulin [7]: significant change in electroencephalogram activity | food intake compared with regular insulin [7]: significant reduction of food intake | CSF insulin after 24 and 48 h [4]: elevated CSF insulin levels | CSF insulin at 6 and 12 h [4]: comparably increased | plasma insulin at 6 h, DET compared with GLAR ([4]; n = 7-8/group, P < 0.05): elevated to a greater extent | time by which plasma insulin had returned to baseline [4]: ≤ 24 h | weight gain compared with other long-acting formulations [8]: less weight gain | plasma glucose after 30 min ([9]; 0-10 units/kg i.p., 30 min postinjection, glucometer): dose-dependent decrease | plasma insulin after 30 min ([9]; 0-10 units/kg i.p., 30 min postinjection, insulin ELISA, n = 8-10/dose): increased at all doses | CSF insulin after 30 min ([9]; 0-10 units/kg i.p., CSF sampled 30 min postinjection, insulin ELISA): elevated after all doses | dose at which apparent saturation of CSF insulin levels occurred ([9]; i.p., 30 min postinjection): ≤ 3 units/kg | body weight after 24 h ([10]; P < 0.05): significant weight loss | body weight after 48 h ([10]; P < 0.05): maintaining this weight loss | food intake after 48 h relative to saline ([10]; crossover, n = 16): remained significantly reduced | food intake over 24 h relative to saline ([10]; crossover, n = 16, P < 0.05): ate significantly less food | cerebrocortical activity [11]: increased cerebrocortical activity
